Measured values published in ChEMBL document CHEMBL5303300, “EUbOPEN Chemogenomics Library - Multiplex” (2023).
“And” between values parts separate entries of the source, which are not always exact repeats. Identical values can stand only once.

Tests used:
Format in all cases: toxicity, cell-based
[1] = test system: Fibroblast; test: Multiplex assay against human fibroblast; details: number of replicates 2
Method in brief: (§1)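 Live cells carried four stains from seeding: Hoechst33342, BioTracker Green Microtubule Cytoskeleton Dye, MitoTracker Red and Annexin V Alexa Fluor 680. They were imaged on a CQ1 microscope at 37°C and 5% CO2 after compound addition. Using CellPathfinder machine-learning gating, cells were split into Hoechst high-intensity objects or normal cells, normal cells into healthy, pyknosed or fragmented nuclei, and pyknosed cells into mitotic or apoptotic; tubulin, mitochondrial-mass and membrane-permeability phenotypes are per cents of healthy-nucleus cells.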

[2] = test system: HEK-293T; test: Multiplex assay against HEK293T; details: human, number of replicates 2; method in brief: as §1
[3] = test system: U2OS; test: Multiplex assay against U2OS; details: human, number of replicates 2; method in brief: as §1
[4] = 12 h, 1 µM, compound concentration 1 uM
[5] = 12 h, 10 µM, compound concentration 10 uM
[6] = 24 h, 1 µM, compound concentration 1 uM
[7] = 24 h, 10 µM, compound concentration 10 uM
[8] = 48 h, 1 µM, compound concentration 1 uM
[9] = 48 h, 10 µM, compound concentration 10 uM

Structure (SMILES): Br.Oc1cc2c(cc1O)C(c1ccccc1)CNCC2 (stereo not drawn)
- Population Apoptotic (%) [1, 4]: 86% and 44%
- Population Fragmented Nuclei (%) [1, 4]: 18% and 16%
- Population Healthy Nuclei (%) [1, 4]: 73%
- Population Hoechst High Intensity Objects (%) [1, 4]: 0%
- Population Membrane Permeable-Phenotype (%) [1, 4]: 5% and 4%
- Population Mitochondria Different-Phenotype (%) [1, 4]: 0% and 1%
- Population Normal (%) [1, 4]: 100% and 99%
- Population Pyknosed Nuclei (%) [1, 4]: 8% and 10%
- Population Tubulin-Different-Phenotype (%) [1, 4]: 7% and 6%
- Total Cell Count [1, 4]: 185 and 180
- Population Apoptotic (%) [1, 5]: 76% and 66%
- Population Fragmented Nuclei (%) [1, 5]: 13% and 12%
- Population Healthy Nuclei (%) [1, 5]: 76% and 79%
- Population Hoechst High Intensity Objects (%) [1, 5]: 0%
- Population Membrane Permeable-Phenotype (%) [1, 5]: 2%
- Population Mitochondria Different-Phenotype (%) [1, 5]: 0% and 4%
- Population Mitotic Cells (%) [1, 5]: 23% and 33%
- Population Normal (%) [1, 5]: 100%
- Population Pyknosed Nuclei (%) [1, 5]: 9% and 8%
- Population Tubulin-Different-Phenotype (%) [1, 5]: 15% and 11%
- Total Cell Count [1, 5]: 132 and 172
- Population Apoptotic (%) [1, 6]: 31% and 66%
- Population Fragmented Nuclei (%) [1, 6]: 18% and 16%
- Population Healthy Nuclei (%) [1, 6]: 69% and 76%
- Population Hoechst High Intensity Objects (%) [1, 6]: 0%
- Population Membrane Permeable-Phenotype (%) [1, 6]: 6% and 4%
- Population Mitochondria Different-Phenotype (%) [1, 6]: 0%
- Population Mitotic Cells (%) [1, 6]: 68% and 33%
- Population Normal (%) [1, 6]: 100%
- Population Pyknosed Nuclei (%) [1, 6]: 11% and 6%
- Population Tubulin-Different-Phenotype (%) [1, 6]: 6% and 2%
- Total Cell Count [1, 6]: 187 and 183
- Population Apoptotic (%) [1, 7]: 80% and 50%
- Population Fragmented Nuclei (%) [1, 7]: 12% and 13%
- Population Healthy Nuclei (%) [1, 7]: 84% and 79%
- Population Hoechst High Intensity Objects (%) [1, 7]: 0%
- Population Membrane Permeable-Phenotype (%) [1, 7]: 1%
- Population Mitochondria Different-Phenotype (%) [1, 7]: 0% and 1%
- Population Mitotic Cells (%) [1, 7]: 20% and 50%
- Population Normal (%) [1, 7]: 100%
- Population Pyknosed Nuclei (%) [1, 7]: 3% and 7%
- Population Tubulin-Different-Phenotype (%) [1, 7]: 9% and 13%
- Total Cell Count [1, 7]: 140 and 169
- Population Apoptotic (%) [1, 8]: 90% and 54%
- Population Fragmented Nuclei (%) [1, 8]: 18% and 14%
- Population Healthy Nuclei (%) [1, 8]: 75% and 79%
- Population Hoechst High Intensity Objects (%) [1, 8]: 0%
- Population Membrane Permeable-Phenotype (%) [1, 8]: 2%
- Population Mitochondria Different-Phenotype (%) [1, 8]: 0%
- Population Normal (%) [1, 8]: 100%
- Population Pyknosed Nuclei (%) [1, 8]: 5%
- Population Tubulin-Different-Phenotype (%) [1, 8]: 4% and 3%
- Total Cell Count [1, 8]: 175 and 194
- Population Apoptotic (%) [1, 9]: 25% and 42%
- Population Fragmented Nuclei (%) [1, 9]: 19% and 17%
- Population Healthy Nuclei (%) [1, 9]: 77% and 78%
- Population Hoechst High Intensity Objects (%) [1, 9]: 0%
- Population Membrane Permeable-Phenotype (%) [1, 9]: 0% and 1%
- Population Mitochondria Different-Phenotype (%) [1, 9]: 0%
- Population Mitotic Cells (%) [1, 9]: 75% and 57%
- Population Normal (%) [1, 9]: 100%
- Population Pyknosed Nuclei (%) [1, 9]: 2% and 3%
- Population Tubulin-Different-Phenotype (%) [1, 9]: 10% and 9%
- Total Cell Count [1, 9]: 163 and 182
- Population Apoptotic (%) [2, 4]: 30% and 41%
- Population Fragmented Nuclei (%) [2, 4]: 5% and 3%
- Population Healthy Nuclei (%) [2, 4]: 85%
- Population Hoechst High Intensity Objects (%) [2, 4]: 6% and 4%
- Population Membrane Permeable-Phenotype (%) [2, 4]: 4% and 2%
- Population Mitochondria Different-Phenotype (%) [2, 4]: 9% and 10%
- Population Mitotic Cells (%) [2, 4]: 69% and 58%
- Population Normal (%) [2, 4]: 93% and 95%
- Population Pyknosed Nuclei (%) [2, 4]: 9% and 10%
- Population Tubulin-Different-Phenotype (%) [2, 4]: 45% and 42%
- Total Cell Count [2, 4]: 950 and 793
- Population Apoptotic (%) [2, 5]: 36% and 47%
- Population Fragmented Nuclei (%) [2, 5]: 4% and 3%
- Population Healthy Nuclei (%) [2, 5]: 86% and 88%
- Population Hoechst High Intensity Objects (%) [2, 5]: 7% and 5%
- Population Membrane Permeable-Phenotype (%) [2, 5]: 2% and 0%
- Population Mitochondria Different-Phenotype (%) [2, 5]: 12% and 21%
- Population Mitotic Cells (%) [2, 5]: 63% and 52%
- Population Normal (%) [2, 5]: 92% and 94%
- Population Pyknosed Nuclei (%) [2, 5]: 8%
- Population Tubulin-Different-Phenotype (%) [2, 5]: 51% and 55%
- Total Cell Count [2, 5]: 631 and 499
- Population Apoptotic (%) [2, 6]: 20% and 36%
- Population Fragmented Nuclei (%) [2, 6]: 6% and 5%
- Population Healthy Nuclei (%) [2, 6]: 89%
- Population Hoechst High Intensity Objects (%) [2, 6]: 8% and 9%
- Population Membrane Permeable-Phenotype (%) [2, 6]: 3% and 2%
- Population Mitochondria Different-Phenotype (%) [2, 6]: 3%
- Population Mitotic Cells (%) [2, 6]: 80% and 63%
- Population Normal (%) [2, 6]: 91% and 90%
- Population Pyknosed Nuclei (%) [2, 6]: 4% and 5%
- Population Tubulin-Different-Phenotype (%) [2, 6]: 27% and 29%
- Total Cell Count [2, 6]: 1693 and 1195
- Population Apoptotic (%) [2, 7]: 29% and 50%
- Population Fragmented Nuclei (%) [2, 7]: 9% and 7%
- Population Healthy Nuclei (%) [2, 7]: 86% and 88%
- Population Hoechst High Intensity Objects (%) [2, 7]: 9% and 6%
- Population Membrane Permeable-Phenotype (%) [2, 7]: 4% and 2%
- Population Mitochondria Different-Phenotype (%) [2, 7]: 3% and 12%
- Population Mitotic Cells (%) [2, 7]: 70% and 50%
- Population Normal (%) [2, 7]: 90% and 93%
- Population Pyknosed Nuclei (%) [2, 7]: 4%
- Population Tubulin-Different-Phenotype (%) [2, 7]: 30% and 40%
- Total Cell Count [2, 7]: 1020 and 788
- Population Apoptotic (%) [2, 8]: 4% and 10%
- Population Fragmented Nuclei (%) [2, 8]: 20% and 11%
- Population Healthy Nuclei (%) [2, 8]: 78% and 85%
- Population Hoechst High Intensity Objects (%) [2, 8]: 11% and 9%
- Population Membrane Permeable-Phenotype (%) [2, 8]: 6% and 5%
- Population Mitochondria Different-Phenotype (%) [2, 8]: 0%
- Population Mitotic Cells (%) [2, 8]: 95% and 89%
- Population Normal (%) [2, 8]: 88% and 90%
- Population Pyknosed Nuclei (%) [2, 8]: 1% and 2%
- Population Tubulin-Different-Phenotype (%) [2, 8]: 17% and 16%
- Total Cell Count [2, 8]: 4091 and 2858
- Population Fragmented Nuclei (%) [2, 9]: 23% and 14%
- Population Healthy Nuclei (%) [2, 9]: 75% and 82%
- Population Hoechst High Intensity Objects (%) [2, 9]: 9%
- Population Membrane Permeable-Phenotype (%) [2, 9]: 8% and 5%
- Population Mitochondria Different-Phenotype (%) [2, 9]: 0% and 1%
- Population Mitotic Cells (%) [2, 9]: 96% and 84%
- Population Normal (%) [2, 9]: 90%
- Population Pyknosed Nuclei (%) [2, 9]: 1% and 3%
- Population Tubulin-Different-Phenotype (%) [2, 9]: 15% and 21%
- Total Cell Count [2, 9]: 2576 and 1623
- Population Fragmented Nuclei (%) [3, 4]: 14% and 5%
- Population Healthy Nuclei (%) [3, 4]: 80% and 82%
- Population Hoechst High Intensity Objects (%) [3, 4]: 0%
- Population Membrane Permeable-Phenotype (%) [3, 4]: 2% and 1%
- Population Mitochondria Different-Phenotype (%) [3, 4]: 0%
- Population Mitotic Cells (%) [3, 4]: 100% and 50%
- Population Normal (%) [3, 4]: 100%
- Population Pyknosed Nuclei (%) [3, 4]: 6% and 11%
- Population Tubulin-Different-Phenotype (%) [3, 4]: 67% and 89%
- Population Apoptotic (%) [3, 5]: 57% and 30%
- Population Healthy Nuclei (%) [3, 5]: 33% and 85%
- Population Hoechst High Intensity Objects (%) [3, 5]: 0%
- Population Membrane Permeable-Phenotype (%) [3, 5]: 0% and 1%
- Population Mitochondria Different-Phenotype (%) [3, 5]: 0% and 1%
- Population Mitotic Cells (%) [3, 5]: 42% and 69%
- Population Normal (%) [3, 5]: 100%
- Population Tubulin-Different-Phenotype (%) [3, 5]: 50% and 75%
- Population Apoptotic (%) [3, 6]: 50% and 61%
- Population Fragmented Nuclei (%) [3, 6]: 8% and 5%
- Population Healthy Nuclei (%) [3, 6]: 83% and 82%
- Population Hoechst High Intensity Objects (%) [3, 6]: 2% and 0%
- Population Membrane Permeable-Phenotype (%) [3, 6]: 2% and 0%
- Population Mitochondria Different-Phenotype (%) [3, 6]: 2% and 0%
- Population Mitotic Cells (%) [3, 6]: 50% and 38%
- Population Normal (%) [3, 6]: 97% and 100%
- Population Pyknosed Nuclei (%) [3, 6]: 8% and 11%
- Population Tubulin-Different-Phenotype (%) [3, 6]: 67% and 91%
- Population Apoptotic (%) [3, 7]: 50% and 44%
- Population Healthy Nuclei (%) [3, 7]: 58% and 88%
- Population Hoechst High Intensity Objects (%) [3, 7]: 0%
- Population Membrane Permeable-Phenotype (%) [3, 7]: 10% and 0%
- Population Mitochondria Different-Phenotype (%) [3, 7]: 10% and 0%
- Population Mitotic Cells (%) [3, 7]: 50% and 55%
- Population Normal (%) [3, 7]: 100%
- Population Pyknosed Nuclei (%) [3, 7]: 23% and 8%
- Population Tubulin-Different-Phenotype (%) [3, 7]: 80% and 83%
- Population Apoptotic (%) [3, 8]: 37% and 53%
- Population Fragmented Nuclei (%) [3, 8]: 13% and 3%
- Population Healthy Nuclei (%) [3, 8]: 78% and 89%
- Population Hoechst High Intensity Objects (%) [3, 8]: 0%
- Population Membrane Permeable-Phenotype (%) [3, 8]: 5% and 0%
- Population Mitochondria Different-Phenotype (%) [3, 8]: 2% and 0%
- Population Mitotic Cells (%) [3, 8]: 62% and 46%
- Population Normal (%) [3, 8]: 100% and 99%
- Population Pyknosed Nuclei (%) [3, 8]: 8% and 7%
- Population Tubulin-Different-Phenotype (%) [3, 8]: 64% and 99%
- Population Apoptotic (%) [3, 9]: 44% and 64%
- Population Healthy Nuclei (%) [3, 9]: 54% and 90%
- Population Hoechst High Intensity Objects (%) [3, 9]: 0%
- Population Membrane Permeable-Phenotype (%) [3, 9]: 10% and 0%
- Population Mitochondria Different-Phenotype (%) [3, 9]: 10% and 0%
- Population Mitotic Cells (%) [3, 9]: 55% and 35%
- Population Normal (%) [3, 9]: 100%
- Population Tubulin-Different-Phenotype (%) [3, 9]: 84% and 93%
